Our source for the IC50 values is ChEMBL document CHEMBL1150169, “Fatty acid synthase inhibitors from plants: isolation, structure elucidation, and SAR studies” (J Nat Prod, 2002).

The nature of test [1]: Inhibition of Saccharomyces cerevisiae fatty acid synthase. The procedure, abridged:
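Yeast FAS semipurified by 50% ammonium sulfate precipitation of lysate (pH 6.6 phosphate, EDTA, DTT, protease inhibitors), dialyzed, and diluted to 250 mOD/min/mL. Samples preincubated with enzyme 30 min at room temperature, then mixed 1:1 with mix of 1 mM malonyl CoA and NADPH, 40 µM acetyl CoA, and 2 mM DTT. A340 read kinetically; rate over initial 2 min. IC50 from dose-response curves.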

In a further test the test system is Candida albicans. Description: Antifungal activity against Candida albicans ATCC 90028. In kind it is functional, organism-based.
For the next test, the system named is Cryptococcus neoformans. The experiment in a line: Antifungal activity against Cryptococcus neoformans ATCC 90113. Type of test: functional, organism-based.

Values after ≈ are worked out from the molar mass of the structure shown.

For `O=C(O)C[C@H]1C(=O)O[C@H]2[C@H](OC(=O)c3cc(O)c(O)c(O)c3)[C@@H](OC(=O)c3cc(O)c(O)c4c3[C@H]1[C@H](O)C(=O)O4)[C@H](OC(=O)c1cc(O)c(O)c(O)c1)O[C@@H]2COC(=O)c1cc(O)c(O)c(O)c1` [CHEBULINIC ACID], the half-maximal inhibitory concentration (IC50) (in test [1]; with Candida albicans; in the test with Cryptococcus neoformans) was over 50 µg/mL throughout.

As for `CC1(C)CC[C@]2(C(=O)O[C@@H]3O[C@H](CO)[C@@H](O)[C@H](O)[C@H]3O)CC[C@]3(C)C(=CC[C@@H]4[C@@]5(C)C[C@@H](O)[C@H](O)[C@@](C)(CO)[C@@H]5[C@H](O)C[C@]43C)[C@@H]2C1` [CHEBULOSIDE II], the IC50 (in test [1]; with Candida albicans; with Cryptococcus neoformans) was over 50 µg/mL each time.

`O=c1oc2c(O)c(O)cc3c(=O)oc4c(O)c(O)cc1c4c23` [ELLAGIC ACID]: the half-inhibitory concentration (IC50) is 20 µg/mL (≈ 66.2 µM) in test [1], over 50 µg/mL in the test with Candida albicans and 5.5 µg/mL (≈ 18.2 µM) in the test with Cryptococcus neoformans.

On to `C[C@@H]1O[C@@H](Oc2cc3c(=O)oc4c(O)c(O)cc5c(=O)oc(c2O)c3c45)[C@H](O)[C@H](O)[C@H]1O` [ESCHWEILENOL C], for which the IC50 was 7.5 µg/mL (≈ 16.7 µM) in test [1], over 50 µg/mL in the test on Candida albicans and over 50 µg/mL in the test with Cryptococcus neoformans.

On to `O=c1c(O)c(-c2ccc(O)c(O)c2)oc2cc(O)ccc12` [FISETIN], for which the 50% inhibitory concentration (IC50) (in test [1]; with Candida albicans; with Cryptococcus neoformans) was over 50 µg/mL each time.

On to `O=C1CC(c2ccccc2)Oc2ccccc21` (centres undefined) [FLAVANONE], for which the IC50 (in test [1]; in the test with Candida albicans; in the test with Cryptococcus neoformans) was over 50 µg/mL in each case.

With `COc1ccc(-c2coc3cc(O)c(O)cc3c2=O)cc1` [FORMONETIN], the IC50 in test [1] was 50 µg/mL (≈ 176 µM); in the test with Candida albicans it was over 50 µg/mL; in the test with Cryptococcus neoformans, over 50 µg/mL.

Consider `O=c1c(O)c(-c2ccccc2)oc2cc(O)cc(O)c12` [GALANGIN], for which the IC50 (in test [1]; in the test on Candida albicans; in the test with Cryptococcus neoformans) was over 50 µg/mL throughout.

`COc1cc(-c2cc(=O)c3c(O)c(OC)c(OC)c(OC)c3o2)cc(OC)c1OC` [GARDENIN]: the IC50 (in test [1]; in the test on Candida albicans; with Cryptococcus neoformans) was over 50 µg/mL throughout.

Consider `O=c1c(-c2ccc(O)cc2)coc2cc(O)cc(O)c12` [GENISTEIN], for which the IC50 (in test [1]; in the test with Candida albicans; with Cryptococcus neoformans) was over 50 µg/mL throughout.

With `CC(C)=CCc1c(O)ccc(C(=O)/C=C/c2ccc(O)cc2)c1O` [ISOBAVACHALCONE], the IC50 in test [1] was over 50 µg/mL; in the test on Candida albicans, 2 µg/mL (≈ 6.17 µM); with Cryptococcus neoformans it was 45 µg/mL (≈ 139 µM).

`O=c1c(O)c(-c2ccc(O)cc2)oc2cc(O)cc(O)c12` [KAEMPFEROL]: the IC50 in test [1] is 50 µg/mL (≈ 175 µM); in the test with Candida albicans it was over 50 µg/mL; in the test on Cryptococcus neoformans, over 50 µg/mL.

For the compound `O=c1cc(-c2ccc(O)c(O)c2)oc2cc(O)cc(O)c12` [LUTEOLIN], the IC50 was 9 µg/mL (≈ 31.4 µM) in test [1], over 50 µg/mL in the test on Candida albicans and over 50 µg/mL in the test on Cryptococcus neoformans.

Consider `O=c1c(O)c(-c2cc(O)c(O)c(O)c2)oc2cc(O)cc(O)c12` [MYRICETIN], for which the figures for the IC50 (in test [1]; with Candida albicans; with Cryptococcus neoformans) were 15 µg/mL (≈ 47.1 µM), over 50 µg/mL and over 50 µg/mL, respectively.

Consider `O=C1C[C@@H](c2ccc(O)cc2)Oc2cc(O)cc(O)c21` [NARINGENIN], for which the IC50 (in test [1]; with Candida albicans; in the test on Cryptococcus neoformans) was over 50 µg/mL each time.

On to `COc1c(O[C@@H]2O[C@H](CO)[C@@H](O)[C@H](O)[C@H]2O)cc2c(=O)oc3c4c(cc5c(=O)oc1c2c35)OCO4` [NYSSOSIDE], for which the IC50 (in test [1]; with Candida albicans; in the test on Cryptococcus neoformans) was over 50 µg/mL in each case.

`O=c1c(-c2ccc(O)c(O)c2)coc2cc(O)cc(O)c12` [OROBOL]: the IC50 (in test [1]; in the test on Candida albicans; in the test with Cryptococcus neoformans) was over 50 µg/mL in each case.

Turning to `O=C(OC[C@H]1O[C@@H](OC(=O)c2cc(O)c(O)c(O)c2)[C@H](OC(=O)c2cc(O)c(O)c(O)c2)[C@@H](OC(=O)c2cc(O)c(O)c(O)c2)[C@@H]1OC(=O)c1cc(O)c(O)c(O)c1)c1cc(O)c(O)c(O)c1` [PENTAGALLOYL GLUCOSE], the IC50 in test [1] is 2.8 µg/mL (≈ 2.98 µM); in the test on Candida albicans it was over 50 µg/mL; with Cryptococcus neoformans, over 50 µg/mL.

Take `O=c1c(O)c(-c2ccc(O)c(O)c2)oc2cc(O)cc(O)c12` [QUERCETIN]: the IC50 in test [1] is 12 µg/mL (≈ 39.7 µM); in the test on Candida albicans, over 50 µg/mL; with Cryptococcus neoformans it was over 50 µg/mL.

Consider `C[C@@H]1O[C@@H](OC[C@H]2O[C@@H](Oc3c(-c4ccc(O)c(O)c4)oc4cc(O)cc(O)c4c3=O)[C@H](O)[C@@H](O)[C@@H]2O)[C@H](O)[C@H](O)[C@H]1O` [RUTIN], for which the IC50 in test [1] was over 50 µg/mL; in the test on Candida albicans, over 50 µg/mL; with Cryptococcus neoformans, 30 µg/mL (≈ 49.1 µM).

For `COc1cc(O)c2c(=O)cc(-c3ccc(O)cc3)oc2c1-c1cc(-c2cc(=O)c3c(O)cc(O)cc3o2)ccc1O` [SOTETSUFLAVONE], the figures for the IC50 (in test [1]; in the test on Candida albicans; in the test on Cryptococcus neoformans) were 25 µg/mL (≈ 45.2 µM), over 50 µg/mL and over 50 µg/mL, respectively.

`CC1(C)CC[C@]2(C(=O)O)CC[C@]3(C)C(=CC[C@@H]4[C@@]5(C)C[C@@H](O)[C@H](O)[C@@](C)(CO)[C@@H]5[C@H](O)C[C@]43C)[C@@H]2C1` [TERMINOLIC ACID]: the IC50 (in test [1]; with Candida albicans; in the test on Cryptococcus neoformans) was over 50 µg/mL each time.

On to `C[C@H]1[C@H](C)CC[C@]2(C(=O)O)CC[C@]3(C)C(=CC[C@@H]4[C@@]5(C)CC[C@H](O)C(C)(C)[C@@H]5CC[C@]43C)[C@H]12` [URSOLIC ACID], for which the IC50 was 38 µg/mL (≈ 83.2 µM) in test [1], over 50 µg/mL in the test with Candida albicans and over 50 µg/mL with Cryptococcus neoformans.

Broadly, the IC50 is the concentration that inhibits the measured activity by half.
